Test results published in ChEMBL document CHEMBL1629529, “Design, synthesis, and evaluation of diarylpyridines and diarylanilines as potent non-nucleoside HIV-1 reverse transcriptase inhibitors” (J Med Chem, 2010).

Assays:
[1] = system: Human immunodeficiency virus 1; assay: Antiviral activity against HIV1; assay type: functional, organism-based
[2] = system: Human immunodeficiency virus 1; assay: Antiviral activity against HIV1 NL4-3 infected in human TZM-bl cells after 2 days by luciferase reporter gene assay
[3] = system: Human immunodeficiency virus 1; assay: Antiviral activity against HIV1 3B infected in human MT2 cells assessed as reduction in p24 antigen level after 4 days by ELISA; assay type: functional, organism-based
Summary of the method: (§1)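 MT-2 cells (10^4/well) were infected with 100 TCID50 virus in RPMI 1640 with 10% FBS, with or without graded compound concentrations, overnight. Supernatant was then replaced with compound-free medium. On day 4 post-infection, supernatant was mixed 1:1 with 5% Triton X-100 and p24 antigen was quantified by ELISA. Percent inhibition was converted to EC50 with CalcuSyn. Tested at least in triplicate.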

[4] = system: MT2; assay: (§2) Cytotoxicity in human MT2 cells after 4 day by XTT assay; assay type: cell-based; conditions: mt2, 96 h
Summary of the method: (§3)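 MT-2 cells (5 · 10^5/mL) were mixed with an equal volume of graded compound concentrations and incubated 4 days at 37 °C. XTT solution (1 mg/mL) containing 0.02 μM phenazine methosulphate was then added. After 4 h, absorbance at 450 nm was read.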

[5] = Cytotoxicity in human TZM-bl cells after 4 day by XTT assay; assay type: cell-based; conditions: 96 h
[6] = system: Human immunodeficiency virus 1; assay: Antiviral activity against multidrug resistant HIV1 RTMDR containing reverse transcriptase L74V, M41L, V106A and T215Y mutant infected in human TZM-bl cells after 2 days by luciferase reporter gene assay; conditions: Human immunodeficiency virus 1, RTMDR, 48 h
[7] = system: Human immunodeficiency virus 1; assay: Resistance index, ratio of EC50 for multidrug resistant HIV1 A17 to EC50 for wild type HIV1 3B; assay type: functional
[8] = Selectivity index, ratio of CC50 for human TZM-bl cells to EC50 for HIV1 NL4-3; assay type: toxicity, cell-based; conditions: for Ratio CC50/EC50: tzm-bl
[9] = system: Human immunodeficiency virus 1; assay: Resistance index, ratio of EC50 for multidrug resistant HIV1 RTMDR to EC50 for wild type HIV1 NL4-3; assay type: functional
[10] = system: Human immunodeficiency virus 1; assay: Antiviral activity against multidrug resistant HIV1 A17 containing reverse transcripatseK103N and Y181C mutation infected in human MT2 cells assessed as reduction in p24 antigen level after 4 days by ELISA; assay type: functional, organism-based; conditions: Human immunodeficiency virus 1, A17, MT2, 96 h; summary of the method: as §1
[11] = Selectivity index, ratio of CC50 for human MT2 cells to EC50 for HIV1 3B; assay type: toxicity, cell-based; conditions: for Ratio CC50/EC50: mt2
Summary of the method: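 SI = CC50/EC50 (p24 ELISA). XTT (1 mg/mL) containing 0.02 μM PMS was added for 4 h, then absorbance was read at 450 nm. CC50 was calculated with CalcuSyn.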

[12] = as §2; assay type: cell-based; conditions: MT2 cells; summary of the method: as §3
[13] = system: Human immunodeficiency virus 1; assay: Antiviral activity against multidrug resistant HIV1 RTMDR containing reverse transcriptase L74V, M41L, V106A and T215Y mutant infected in human TZM-bl cells after 4 days by luciferase reporter gene assay; assay type: functional, organism-based; conditions: Human immunodeficiency virus 1, RTMDR, 96 h
[14] = Human immunodeficiency virus 1, NL4-3, TZM-bl, 48 h, read-out: EC50
[15] = Human immunodeficiency virus 1, 3B, MT2, 96 h, read-out: EC50

Compound	EC50 [1] [nM]	EC50 [2, 14] [nM]	EC50 [3, 15] [nM]	CC50 [4] [µM]	CC50 [5] [µM]	EC50 [6] [nM]	Ratio EC50 [7]	Ratio CC50/EC50 [8]	Ratio EC50 [9]	EC50 [10] [nM]	Ratio CC50/EC50 [11]	EC50 ([2]; tzm-bl)	CC50 at 96 h [12] [µM]	EC50 [13] [nM]	EC50 ([3]; mt2)	selectivity ratio ([11]; MT2 cells, read-out: Ratio CC50/EC50)	selectivity ratio ([8]; TZM-bl cells, read-out: Ratio CC50/EC50)
Cc1cc(C#N)cc(C)c1Oc1cc(Nc2ccc(C#N)cc2)c(N)cc1[N+](=O)[O-]	3	–	–	–	–	–	–	–	–	–	–	–	–	–	–	–	–
CC(=O)/C=C/c1cc(C)c(Oc2cc(Nc3ccc(C#N)cc3)c(N)cc2[N+](=O)[O-])c(C)c1	–	6.33	47	22.6	5.88	–	–	–	–	–	–	–	–	–	–	–	–
Cc1cc(Br)cc(C)c1Oc1ccc(N)c(Nc2ccc(C#N)cc2)n1	–	7.29	33	9.61	15.5	6.8	106	2132	0.93	3490	291	–	–	–	–	–	–
Cc1cc(Br)cc(C)c1Oc1ccc([N+](=O)[O-])c(Nc2ccc(C#N)cc2)n1	–	50.2	45	65.1	> 45.7	77.6	>222	> 909	1.55	> 10000	1447	–	–	–	–	–	–
C=CCc1cc(C)c(Oc2ccc([N+](=O)[O-])c(Nc3ccc(C#N)cc3)n2)c(C)c1	–	–	1340	–	–	–	–	–	–	–	27.37	Not Active	39.7	–	–	–	–
C=CCc1cc(C)c(Oc2ccc(N)c(Nc3ccc(C#N)cc3)n2)c(C)c1	–	6.89	67	14	8.46	–	> 149	1228	2.23	> 10000	209	–	–	15.4	–	–	–
Cc1cc(C#CC2CC2)cc(C)c1Oc1ccc([N+](=O)[O-])c(Nc2ccc(C#N)cc2)n1	–	> 47200	–	–	–	–	–	–	–	–	–	–	–	–	Not Active	–	–
Cc1cc(C#CC2CC2)cc(C)c1Oc1ccc(N)c(Nc2ccc(C#N)cc2)n1	–	91.2	410	5.71	7.45	–	> 24	82	1.34	> 10000	14	–	–	121	–	–	–
Cc1cc(C(O)C[N+](=O)[O-])cc(C)c1Oc1ccc([N+](=O)[O-])c(Nc2ccc(C#N)cc2)n1 (stereo not drawn)	–	308	1710	27.1	> 44.5	–	–	> 145	–	–	16	–	–	–	–	–	–
Cc1cc(C(O)C[N+](=O)[O-])cc(C)c1Oc1ccc(N)c(Nc2ccc(C#N)cc2)n1.Cl (stereo not drawn)	–	10.1	68	20.6	7.02	–	–	695	–	–	303	–	–	–	–	–	–
Cc1cc(/C=C/C(=O)O)cc(C)c1Oc1ccc([N+](=O)[O-])c(Nc2ccc(C#N)cc2)n1	–	14900	8120	34.8	27.8	–	–	–	–	–	–	–	–	–	–	–	–
Cc1cc(/C=C/C(=O)O)cc(C)c1Oc1ccc(N)c(Nc2ccc(C#N)cc2)n1	–	600	630	15.7	18	–	–	–	–	–	–	–	–	–	–	–	–
CC(=O)/C=C/c1cc(C)c(Oc2ccc([N+](=O)[O-])c(Nc3ccc(C#N)cc3)n2)c(C)c1	–	24.4	608	> 47.9	> 46.7	–	–	–	–	–	–	–	–	–	–	–	–
CC(=O)CCc1cc(C)c(Oc2ccc(N)c(Nc3ccc(C#N)cc3)n2)c(C)c1	–	1.95	55	18.4	9.25	–	13	4744	1.64	730	–	–	–	3.2	–	1840	–
Cc1cc(/C=C/C#N)cc(C)c1Oc1ccc([N+](=O)[O-])c(Nc2ccc(C#N)cc2)n1	–	8	49	> 100	> 48.7	–	> 204	> 6082	1.85	> 10000	> 2041	–	–	14.8	–	–	–
Cc1cc(/C=C/C#N)cc(C)c1Oc1ccc(N)c(Nc2ccc(C#N)cc2)n1	–	0.71	< 14	5.63	9.75	–	14	13732	0.83	200	> 402	–	–	0.59	–	–	–
Cc1cc(/C=C/C#N)cc(C)c1Oc1ccc([N+](=O)[O-])c(Nc2ccc(C#N)cc2)c1	–	10.4	37	> 100	> 48.8	17	>270	–	1.63	> 10000	> 2702	–	–	–	–	–	4690
Cc1cc(/C=C/C#N)cc(C)c1Oc1ccc(N)c(Nc2ccc(C#N)cc2)c1	–	0.55	< 14	8.83	25	1.79	43	45455	3.25	600	> 631	–	–	–	–	–	–
CC(=O)/C=C/c1cc(C)c(Oc2cc(Nc3ccc(C#N)cc3)c([N+](=O)[O-])cc2[N+](=O)[O-])c(C)c1	–	146	350	> 100	24.4	–	–	167	–	–	> 286	–	–	–	–	–	–
Cc1cc(/C=C/C#N)cc(C)c1Oc1cc(Nc2ccc(C#N)cc2)c([N+](=O)[O-])cc1[N+](=O)[O-]	–	97.1	370	21.7	> 44	–	–	> 453	–	–	59.35	–	–	–	–	–	–
Cc1cc(/C=C/C#N)cc(C)c1Oc1cc(Nc2ccc(C#N)cc2)c(N)cc1[N+](=O)[O-]	–	0.38	< 14	88.2	> 47.1	–	6.79	> 123842	2.29	95	> 6298	–	–	0.87	–	–	–
Cc1cc(/C=C/C#N)cc(C)c1Oc1cc(Nc2ccc(C#N)cc2)c(N)cc1N	–	4.3	< 14	18.9	14.4	–	128	3356	0.47	3050	> 1353	–	–	2	–	–	–
C#Cc1cc(C)c(Oc2ccc([N+](=O)[O-])c(Nc3ccc(C#N)cc3)n2)c(C)c1	–	–	–	–	–	–	> 40	–	1.94	> 10000	–	–	–	215	–	–	–
C#Cc1cc(C)c(Oc2ccc(N)c(Nc3ccc(C#N)cc3)n2)c(C)c1	–	–	–	–	–	–	34	–	1.34	1430	–	–	–	9	–	–	–
Cc1cc(I)cc(C)c1Oc1ccc(N)c(Nc2ccc(C#N)cc2)n1	–	–	–	–	–	–	36	–	0.67	1930	–	–	–	–	–	–	–
Cc1cc(C#N)cc(C)c1Oc1ccc(N)c(Nc2ccc(C#N)cc2)n1	–	–	15	> 100	–	–	26	13206	1.41	390	> 6667	–	–	–	–	–	–
Cc1cc(I)cc(C)c1Oc1ccc([N+](=O)[O-])c(Nc2ccc(C#N)cc2)n1	–	–	–	–	–	–	>127	–	1.55	> 10000	–	–	–	–	–	–	–
Cc1cc(C#N)cc(C)c1Oc1nc(Nc2ccc(C#N)cc2)nc(N)c1Br [ETRAVIRINE]	–	–	41	50.7	8.96	–	–	–	–	330	–	–	–	1	–	–	–
